Measurements of several laboratories.
Lines come from different studies, so protocols differ.
Target: Protein kinase C eta type (PRKCH, Homo sapiens, UniProt P24723)

| SMILES | test | conditions | endpoint | value |
| --- | --- | --- | --- | --- |
| CN(c1ccnc(CNc2nc(Nc3ccc4c(c3)CC(=O)N4)ncc2C(F)(F)F)n1)S(C)(=O)=O | cell-free assay, competition with immobilised ligand | 1 µM | remaining binding | 100% |
| COc1cc2ncnc(Nc3ccc(Oc4ccccc4)c(C)c3C)c2cc1OC | enzyme activity, inhibitor | 1 µM | inhibition | 5% |
| Cc1ccc(NC(=O)c2ccc(C)c(C(F)(F)F)c2)cc1C#Cc1nn(C2CCC(O)CC2)c2ncnc(N)c12 (stereo not shown) | cell-free assay | 10 µM | remaining signal | 72% |
| CN1CCN(c2cnc3c(C4CCN(C(=O)c5ccc(OC(F)(F)F)cc5N)CC4)ncnc3c2)CC1 | cell-free assay, competition with immobilised ligand | 1 µM | remaining binding | 86% |
| Nc1ncnc2occ(-c3ccc(NC(=O)Nc4cc(C(F)(F)F)ccc4F)cc3)c12 | cell-free assay | 20 µM | remaining signal | 64% |
| Cn1cnc(Br)c1C1=CN(c2ncnc3[nH]cnc23)CCS1 | enzyme activity, inhibitor, radiometric | 50 nM | inhibition | 29.7% |
| Cc1ccc(C(=O)Nc2ccc(CN3CCN(C)CC3)c(C(F)(F)F)c2)cc1C#Cc1cnc2cccnn12 | enzyme activity | 23.5 nM | remaining activity | 91% |
| CC(C)(O)c1cncc(-c2nc3ccc(F)cc3n2C2CC2)c1 | cell-free assay, competition with immobilised ligand | 1 µM | remaining binding | 98% |
| CC/C(=N\NC(=O)NCc1cccc(O)c1)c1ccc(O)c(C)c1O | enzyme activity, inhibitor | 0.1 µM | inhibition | 44.8% |
| CNC(=O)c1cc(Oc2ccc(NC(=O)Nc3ccc(Cl)c(C(F)(F)F)c3)cc2)ccn1 | enzyme activity, inhibitor | 10 µM | inhibition | 0% |
| COc1cc(Cl)c(C(=O)N[C@@H](CN[C@H]2CC[C@@H](N)CC2)Cc2ccc(C#N)cc2)cc1-c1ccc(CN[C@H](C)c2ccc(C)cc2)o1 | enzyme activity, inhibitor | 1 µM | remaining activity | 104% |
| Cn1cncc1C1=CN(c2ncnc3[nH]cnc23)CCS1 | enzyme activity, inhibitor, radiometric | 50 nM | inhibition | 15.8% |
| CC(C)(O)[C@H]1CC[C@H](Nc2ccc3ncc(-c4cccc(C(F)(F)F)c4)n3n2)CC1 | enzyme activity, inhibitor | 1 µM | remaining activity | 97.2% |
| CCCOc1ccc([C@H]2[C@H](C(=O)O)[C@@H](c3ccc4c(c3)OCO4)CN2CC(=O)Nc2c(CC)cccc2CC)cc1 | cell-free assay, competition with immobilised ligand | 1 µM | remaining binding | 100% |
| CCCS(=O)(=O)Nc1ccc(F)c(C(=O)c2c[nH]c3ncc(-c4ccc(Cl)cc4)cc23)c1F | enzyme activity, inhibitor | 1 µM | inhibition | < 10% |
| CC(=O)c1c(NS(C)(=O)=O)c2cc(-c3ccc(Cl)cc3)c(-c3ccc(Cl)cc3Cl)nc2n(C)c1=O | cell-free assay, competition with immobilised ligand | 1 µM | remaining binding | 91% |
| O=C(Nc1cnn(-c2csc(C(=O)NC3COC3)c2)c1)Nc1ccccc1Cl | enzyme activity, inhibitor | 5 µM | remaining activity | 103% |
| CNC(=O)Nc1ccc2c(c1)[C@@]1(CC2)OC(=O)N(CC(=O)N(Cc2ccc(F)cc2)[C@@H](C)C(F)(F)F)C1=O | cell-free assay, competition with immobilised ligand | 1 µM | remaining binding | 87% |
| CC(C)c1ccc(NC(=O)c2cccs2)c(-c2nc3ccccc3[nH]c2=O)c1 | enzyme activity, inhibitor | 1 µM | activity vs control | 108% |
